Laboratory results: article PMC5694347 (Clinical cancer research : an official journal of the …, 2015)
Marks after values point to notes of the source that are not given here.

How the values were obtained:
NQO1 = assay: Whole blood reverse-transcriptase-PCR of NRF-2-regulated genes; type: in vivo, human; conditions: approximate
Procedure, shortened: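 Whole blood was collected in PAXgene tubes at screening, at baseline and during cycle 1. Schedule A: day 1 at 4 and 8 h, day 2 pre-dose, day 5. Schedule B: days 1 and 11 at 4, 8 and 23 h, pre-dose days 4 and 11, day 15. Eight genes were assayed by RT-PCR, with ΔCt against four housekeeping genes (18S, B2M, RPLP0, UBC). Percent change = (2^−(post ΔCt − baseline ΔCt) − 1) × 100. Undetermined Ct was set to 40.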

[1] = Plasma pharmacokinetics, cycle 1; conditions: human, in vivo
[2] = test system: pevonedistat–NEDD8 adduct; assay: Bone marrow aspirate immunohistochemistry for pevonedistat–NEDD8 adduct; type: in vivo, human; conditions: one patient treated at 25 mg/m^2, pre-dose and post-dose sample
Procedure, shortened: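 Patients with marrow involvement received IV pevonedistat over 1 h. Marrow aspirates were taken at screening and 2–6 h after the cycle 1 dose on day 2 (schedule A) or day 4 (schedule B). Aspirates were clotted, formalin-fixed and paraffin-embedded. Adduct-specific antibody was applied 1 h at 37°C, then biotinylated goat anti-rabbit secondary 32 min at room temperature, with DAB detection. Slides were counterstained and whole-slide imaged at 20x.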

[3] = test system: patients with relapsed and/or refractory lymphoma or MM; assay: Phase I dose escalation: MTD and DLT determination; type: in vivo
NRF-2 = assay: Skin punch biopsy immunohistochemistry, NRF-2; type: in vivo, human; conditions: 19 patients, schedule A 25–147 mg/m^2, after second dose of cycle 1
Procedure, shortened: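 IV infusion over 1 h. 2 mm skin punch biopsies were taken at screening and 3–6 h after the cycle 1 dose on day 2 (schedule A) or day 4 (schedule B). On 5 µm sections, CC1 antigen retrieval ran 20 min. Primary antibody was applied 1 h at room temperature, then alkaline phosphatase secondary 32 min, developed with NBT/BCIP. Slides were counterstained and imaged at 20x. Signal was percent stained area of the basal epithelial region.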

[4] = test system: patients with AML and myelodysplastic syndromes (MDS); conditions: same dosing as schedule B (days 1, 4, 8, 11); cited from earlier work
[5] = test system: relapsed and/or refractory lymphoma or MM; assay: Antitumor activity: disease response; type: in vivo, human

## NS(=O)(=O)OC[C@@H]1C[C@@H](n2ccc3c(N[C@H]4CCc5ccccc54)ncnc32)C[C@@H]1O [pevonedistat]
NQO1; doses of 25–83 mg/m^2, cycle 1 day 1
  NQO1 expression in whole blood, maximal change from baseline: 250% to 400%
NQO1; doses of 110–261 mg/m^2, cycle 1 day 1
  NQO1 expression in whole blood, maximal change from baseline: 700% to 800%
[1]
  Dose proportionality of mean Cmax and AUC0–24hr: approximate dose-proportional increases
[1]; 110 mg/m2
  Cmax: 1683 (28) ng/mL
  Tmax: 1.08 h
[1]; 110 mg/m2, Cmax
  Cmax: 1500 ng/mL
[1]; 110 mg/m2, Tmax
  Tmax: 1.02 h
[1]; 196 mg/m2
  AUC0-τ: 12,367 (13) ^c nghr/mL
  Cmax: 3751 (53) ng/mL
  Mean plasma elimination half-life: 8.5 h
  Tmax: 1.02 (0.9– 1.1) hr
  clearance: 472 mL/min
[1]; 196 mg/m2, Cmax
  Cmax: 4560 ng/mL
[1]; 196 mg/m2, Mean plasma elimination half-life
  half-life: ~8.5 h
[1]; 196 mg/m2, Plasma elimination half-life, range
  half-life: 7.7 to 9.1 h
[1]; 196 mg/m2, Tmax
  Tmax: 1.1 h
[1]; 196 mg/m2, t½ (terminal disposition half-life)
  half-life: 8.5 h
[2]
  Pevonedistat–NEDD8 adduct in bone marrow aspirate: not detected
[3]; in vivo
  DLTs at 261 mg/m^2: no DLTs were observed
[3]; schedule A: IV days 1, 2, 8, 9 of 21-day cycles
  Maximum tolerated dose (MTD): 110 mg/m^2
NRF-2
  NRF-2 expression in skin, median increase vs baseline: 39.4 fold
  NRF-2 expression in skin, range of increase vs baseline: 0–1483 fold
[4]
  MTD in AML/MDS patients: 83 mg/m^2
[5]; 5 MM patients who received ≥5 cycles
  Duration of SD: 3.22–6.01 months
[5]; 7 lymphoma patients who received ≥5 cycles
  Duration of SD: 3.25–9.53 months
[5]; MM patients
  Best response in MM patients: best responses of only SD
